In ChEMBL document CHEMBL1125273, “Synthesis and biological evaluation of quinocarcin derivatives: thioalkyl-substituted quinones and hydroquinones” (J Med Chem, 1991):
≈ marks a conversion by molar mass, not a printed value.

Assays:
Homo sapiens [1] = assay: Ratio of ILS tested compound/quinocarcin against human mammary carcinoma MX-1 cell line implanted subcutaneously in mice and the compound administered intravenously at a dose of 9.35 mg/kg on days 1-5.; format: functional; settings: route intravenous
[2] = Antitumor activity in vivo in CD2F1 mice measured in terms of percent increase in lifespan calculated at a dose of 12.5 mg/kg intraperitoneally on days 1-5.; format: functional; settings: Mus musculus, ip, route intraperitoneal
How it was run: (§1)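 P388 lymphocytic leukemia cells (1×10^6) were implanted ip into CD2F1 mice (about 22 g), five mice per group. Drug was given ip from the day after implantation, either once (day 1) or daily on days 1–5. ILS = (T/C − 1) × 100, where T and C are the median survival times of treated and control mice.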

HeLa = assay: In vitro concentration required to inhibit the growth of HeLa S3 cells by 50%; format: functional, cell-based; settings: Homo sapiens
How it was run: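 HeLa S3 cells (5 × 10⁴) seeded in Eagle's MEM with 10% FBS and 0.06 mg/mL kanamycin; graded drug concentrations, diluted in growth medium, added 24 h after seeding. Incubated 72 h at 37 °C, humidified 5% CO₂. Monolayers then washed, detached with 0.05% trypsin/0.02% EDTA and counted electronically; IC50 taken as concentration giving 50% growth inhibition.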

Homo sapiens [3] = assay: Ratio of ILS tested compound/quinocarcin against human mammary carcinoma MX-1 cell line implanted subcutaneously in mice and the compound administered intravenously at a dose of 5.96 mg/kg on days 1-5.; format: functional; settings: route intravenous
[4] = Ratio of the ILS tested compound/quinocarcin was determined in CD2F1 mice on days 1-5.; format: functional, Mus musculus
How it was run: (§2)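 CD2F1 mice (5 per group) received 10^6 P388 cells ip. Drug was given ip on day 1 or on days 1–5. ILS was taken as (T/C − 1) × 100 from median survival times, and each compound's ILS was divided by the ILS of quinocarcin.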

CCRF S-180 [5] = assay: Ratio of ILS tested compound/quinocarcin against murine sarcoma S-180 tumor cell line implanted subcutaneously in mice and the compound administered intravenously at a dose of 12.5 mg/kg on days 1-5.; format: functional, Mus musculus; settings: route intravenous
[6] = Antitumor activity in vivo in CD2F1 mice measured in terms of percent increase in lifespan calculated at a dose of 25 mg/kg intraperitoneally on day one.; format: functional; settings: Mus musculus, ip, route intraperitoneal; how it was run: as §1
[7] = Ratio of the ILS tested compound/quinocarcin was determined for day one in CD2F1 mice.; format: functional, Mus musculus; how it was run: as §2
CCRF S-180 [8] = assay: Ratio of ILS tested compound/quinocarcin against murine sarcoma S-180 tumor cell line implanted subcutaneously in mice and the compound administered intravenously at a dose of 5.85 mg/kg on days 1-5.; format: functional, Mus musculus; settings: route intravenous
Co-3 [9] = assay: Ratio of ILS tested compound/quinocarcin against Co-3 tumor cell line implanted subcutaneously in mice and the compound administered intravenously at a dose of 5.58 mg/kg on days 1-5.; format: functional, Homo sapiens; settings: route intravenous
[10] = Antitumor activity in vivo in CD2F1 mice measured in terms of percent increase in lifespan calculated at a dose of 6.25 mg/kg intraperitoneally on day one.; format: functional; settings: Mus musculus, ip, route intraperitoneal; how it was run: as §1
Homo sapiens [11] = assay: Ratio of ILS tested compound/quinocarcin against human mammary carcinoma MX-1 cell line implanted subcutaneously in mice and the compound administered intravenously at a dose of 3.55 mg/kg on days 1-5.; format: functional; settings: route intravenous
Homo sapiens [12] = assay: Ratio of ILS tested compound/quinocarcin against human mammary carcinoma MX-1 cell line implanted subcutaneously in mice and the compound administered intravenously at a dose of 5.58 mg/kg on days 1-5.c means number of cured mice.; format: functional; settings: route intravenous
St-4 [13] = assay: Ratio of ILS tested compound/quinocarcin against St-4 tumor cell line implanted subcutaneously in mice and the compound administered intravenously at a dose of 5.58 mg/kg on days 1-5.; format: functional, Homo sapiens; settings: route intravenous
[14] = Antitumor activity in vivo in CD2F1 mice measured in terms of percent increase in lifespan calculated at a dose of 3.13 mg/kg intraperitoneally on days 1-5.; format: functional; settings: Mus musculus, ip, route intraperitoneal; how it was run: as §1
St-4 [15] = assay: Ratio of ILS tested compound/quinocarcin against St-4 tumor cell line implanted subcutaneously in mice and the compound administered intravenously at a dose of 9.18 mg/kg on days 1-5.; format: functional, Homo sapiens; settings: route intravenous
Co-3 [16] = assay: Ratio of ILS tested compound/quinocarcin against Co-3 tumor cell line implanted subcutaneously in mice and the compound administered intravenously at a dose of 9.18 mg/kg on days 1-5.; format: functional, Homo sapiens; settings: route intravenous
Homo sapiens [17] = assay: Ratio of ILS tested compound/quinocarcin against human mammary carcinoma MX-1 cell line implanted subcutaneously in mice and the compound administered intravenously at a dose of 4.41 mg/kg on days 1-5.; format: functional; settings: route intravenous
CCRF S-180 [18] = assay: Ratio of ILS tested compound/quinocarcin against murine sarcoma S-180 tumor cell line implanted subcutaneously in mice and the compound administered intravenously at a dose of 4.41 mg/kg on days 1-5.; format: functional, Mus musculus; settings: route intravenous
[19] = Antitumor activity in vivo in CD2F1 mice measured in terms of percent increase in lifespan calculated at a dose of 6.25 mg/kg intraperitoneally on days 1-5.; format: functional; settings: Mus musculus, ip, route intraperitoneal; how it was run: as §1
[20] = Antitumor activity in vivo in CD2F1 mice measured in terms of percent increase in lifespan calculated at a dose of 12.5 mg/kg intraperitoneally on day one.; format: functional; settings: Mus musculus, ip, route intraperitoneal; how it was run: as §1
[21] = Antitumor activity in vivo in CD2F1 mice measured in terms of percent increase in lifespan calculated at a dose of 200 mg/kg intraperitoneally on day one.; format: functional; settings: Mus musculus, ip, route intraperitoneal; how it was run: as §1
[22] = Antitumor activity in vivo in CD2F1 mice measured in terms of percent increase in lifespan calculated at a dose of 37.5 mg/kg intraperitoneally on day one.; format: functional; settings: Mus musculus, ip, route intraperitoneal; how it was run: as §1

In the case of `CC(C)SC1=C(SC(C)C)C(=O)C2=C(C[C@H]3[C@H]4[C@H](C(=O)O)C[C@@H](C(C#N)N3[C@H]2CO)N4C)C1=O` (some centres not stated), the T/C (Homo sapiens [1]) is reported as 0.22, the ILS at 12.5 mg/kg [2] is reported as 119% and the IC50 (HeLa) is reported as 0.012 µg/mL (≈ 0.0237 µM). The T/C (Homo sapiens [3]) was 0.83, the R [4] was 1.35 and the T/C (CCRF S-180 [5]) was 0.37. The ILS at 25 mg/kg [6] was 65% and the R [7] was 1.48.
For `CSC1=C(SC)C(=O)C2=C(C[C@H]3[C@H]4[C@H](C(=O)O)C[C@@H](C5OC[C@@H]2N53)N4C)C1=O` (some centres not stated), the T/C (CCRF S-180 [8]) was 0.86, the T/C (Co-3 [9]) was 0.43 and the IC50 (HeLa) was 0.019 µg/mL (≈ 0.045 µM). The ILS at 6.25 mg/kg [10] was 48%, the T/C (Homo sapiens [11]) was 0.21 and the T/C (Homo sapiens [12]) was 0.006. It also gave a T/C (St-4 [13]) of 0.56, an ILS at 3.13 mg/kg [14] of 91% and an R [4] of 0.88. The T/C (St-4 [15]) was 0.2, the R [7] was 1.85 and the T/C (Co-3 [16]) was 0.21.
In the case of `CSC1=C(SC)C(=O)C2=C(C[C@H]3[C@H]4[C@H](C(=O)O)C[C@@H](C(C#N)N3[C@H]2CO)N4C)C1=O` (some centres not stated), the T/C (Homo sapiens [17]) is reported as 0.67, the IC50 (HeLa) is reported as 0.13 µg/mL (≈ 0.289 µM) and the T/C (CCRF S-180 [18]) is reported as 1.06. It also gave an ILS at 6.25 mg/kg [19] of 71%, an R [4] of 0.59 and an R [7] of 1.23. For the same compound, the ILS at 12.5 mg/kg [20] was 53%.
For `CCOC(=O)CSc1c(O)c2c(c(O)c1SCC(=O)OCC)[C@H](CO)N1C(C#N)[C@@H]3C[C@@H](C(=O)O)[C@H]([C@@H]1C2)N3C` (some centres not stated), the ILS at 200 mg/kg [21] was 37%, the IC50 (HeLa) was > 10 µg/mL and the R [7] was 0.9.
In the case of `COc1c2c(c(OC)c(SC(C)C)c1SC(C)C)[C@@H]1COC3[C@@H]4C[C@@H](C(=O)O)[C@H]([C@H](C2)N31)N4C` (some centres not stated), the IC50 (HeLa) is reported as 0.05 µg/mL (≈ 0.0983 µM) and the ILS at 37.5 mg/kg [22] is reported as 9%.
